From PubChem BioAssay
An excerpt weighted towards active compounds, which were near 2.9% of everything screened.
CAL PDZ FP-1: CAL PDZ peptide-binding inhibitors, primary screen, biochemical, fluorescence polarization, Cer-tagged CAL PDZ, HTS; 330,000 tested, 0.02% active; inhibition, % at 20 µM; purified CAL PDZ, TMR-peptide fluorescence polarization, 1 h;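 active means highest replicate inhibition of at least 40%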;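 further: plate controls were DMSO neutral control wells for no effect and unlabeled competitor peptide control wells for full effect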
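Control set: unlabelled peptide and DMSO controls / Material: purified CerCALP PDZ construct / Timing: 1 h incubation at room temperature before polarization reading / Doses: 20 µM, one dose / Detection: fluorescence polarization (mP)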
CAL PDZ FP-2: untagged CAL PDZ binding inhibitors, primary screen, biochemical, fluorescence polarization, HTS. inhibition, % at 24.9 µM. 300,000 tested, 0.92% active. Golgi-associated PDZ and coiled-coil motif-containing protein (Homo sapiens), Q9HD26. purified CAL PDZ, TMR-peptide fluorescence polarization, 1 h;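 active means mean inhibition of at least 30% with at least half of replicates also reaching 30%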;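 further: 0% = DMSO neutral control and 100% = excess unlabeled competitor peptide PRC23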
S100A4 MyoIIA: inhibitors of S100A4-myosin IIA peptide binding, primary screen, biochemical, fluorescence polarization, TAMRA-MyoIIA peptide. Protein S100-A4 (Homo sapiens), P26447. inhibition, % at 10.7 µM. 360,000 tested, 0.14% active. AID 652163, 2013;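 active means mean inhibition of at least 70% across replicates, with every replicate also reaching that level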
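assay system = human S100A4 monomer with TAMRA-labelled myosin IIA peptide | also added = labelled myosin peptide probe, 5 nM | incubation = 5 min between mix addition and reading | control set = DMSO and TFP controls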
ERAP1 HTS inh: human ERAP1 aminopeptidase inhibitors, primary screen, biochemical, single point, plate reader | 340,000 tested, 0.15% active | inhibition, % at 10.7 µM | AID 652197, 2013 | recombinant ERAP1, Leu-AMC fluorescence, 60 min | Endoplasmic reticulum aminopeptidase 1 (Homo sapiens), Q9NZ08;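 active means mean replicate inhibition of at least 30%, or all replicates individually reaching that 30% level; inactive means mean below 30% and not every replicate reaching it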;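 further: 0% = neutral control wells and 100% = L-leucinethiol positive control wells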
SIRT5 inh: SIRT5 desuccinylase inhibitors, primary screen, biochemical, fluorescence imaging, single point, set 5; Purified SirT5, succinyl-peptide AMC, trypsin-coupled fluorescence; AID 652115, 2013; 330,000 tested, 1.1% active; NAD-dependent protein deacylase sirtuin-5, mitochondrial (Homo sapiens), Q9NXA8; inhibition, % at 15 µM; in the data active means inhibition above about 15%
DENV2 CPE: inhibitors of DENV2 cytopathic effect, primary screen, cell-based, plate reader, single concentration; DENV2-infected cells, cytopathic effect rescue; CPE inhibition, % at 9.99 µM; 350,000 tested, 1.7% active; AID 651640, 2012; in the data active means CPE inhibition above about 20%, passing the limit was not always enough; tested in BHK-21 cells;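 further: 0% = median of neutral control wells and 100% = median of positive control wells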
* marks the source's active call; other numbers are inactive results; / = no result given.

SMILES | CAL PDZ FP-1 | CAL PDZ FP-2 | S100A4 MyoIIA | ERAP1 HTS inh | SIRT5 inh | DENV2 CPE
CC(O)[C@H]1CN=C(N)N1CC1CCCCC1 (some centres undefined) | 0 | -2 | -4 | -6 | 16* | 3
C[C@@H]1CN([C@H](C)CO)S(=O)(=O)c2ccc(C#CC3CC3)cc2O[C@@H]1CN(C)C(=O)Cc1ccncc1 | / | / | -16 | -3 | -1 | -6
NNC(=O)Nc1cccc(C(F)(F)F)c1 | -1 | -2 | 2 | 3 | 41* | 1
Cc1ccc(CNS(=O)(=O)CCNC(=O)c2ccc3c(c2)OCO3)cc1 | -2 | -7 | 3 | -7 | -2 | 4
Cc1ccc(S(=O)(=O)Nc2ccc3c(c2)C(=O)N([C@@H](C)CO)C[C@@H](C)[C@H](CN(C)S(=O)(=O)c2ccc(C)cc2)OCCCC[C@H](C)O3)cc1 | / | / | 5 | -6 | 2 | -13
O=C(C[C@H]1CC[C@H]2[C@@H](COC[C@@H](O)CN2C(=O)c2ccncc2)O1)NCc1cccc(F)c1 | / | / | 18 | 4 | 0 | -2
CCC[C@@H]1CCCO[C@@](C(=O)NCc2ccccn2)(C(F)(F)F)C1 | -1 | -2 | -1 | 1 | 4 | 69*
OC[C@H]1[C@@H](c2ccc(C#CC3(O)CCCC3)cc2)[C@@H]2CN(Cc3ccccc3F)CCCCN12 | / | / | 0 | 0 | 1 | 41*
COc1ccc2c3c(n(C)c2c1)[C@@H](CO)N(Cc1ccccc1)CC31CCN(C)CC1 | / | / | / | / | / | 56*
[N-]=[N+]=NCc1ccccc1C[C@]1(C(=O)NCCN2CCOCC2)COC(c2ccc(OCCCO)cc2)=N1 | / | / | 1 | -6 | 0 | 11
COc1ccc(OC)c(NC(=O)N2CCCC(C(=O)c3ccccc3OC)C2)c1 (centres undefined) | 0 | 77* | 12 | -1 | 1 | 13
C[C@@H](NC(=O)C[C@H]1CC[C@H](NC(=O)C2CC2)[C@@H](CO)O1)c1ccccc1 | / | / | 6 | 0 | 17* | -4
Cc1cccc(S(=O)(=O)N2[C@@H]3CNC[C@H]2C3c2ccc(-c3ccncc3)cc2)c1 (some centres undefined) | / | / | -9 | 2 | 4 | -3
COc1ccccc1-n1cc(-c2ccccc2)c2c(=S)nc[nH]c21 | -1 | 77* | -1 | 1 | -3 | -1
Cc1cc(=O)c(C(=O)O)nn1-c1cccc(C(F)(F)F)c1 | 0 | 73* | -1 | -4 | 2 | 0
CCOC(=O)CN(C(=O)CSc1nnc(-c2cccc(OC)c2)o1)c1ccc(F)cc1 | 13 | 32* | / | / | / | /
CCCc1cn(CC[C@@H]2CC[C@H](NS(=O)(=O)c3ccccc3Cl)[C@@H](CO)O2)nn1 | / | / | 97* | 2 | 6 | 2
C[C@H](CO)N1C[C@H](C)[C@H](CN(C)C(=O)CCC(F)(F)F)OCCCC[C@H](C)Oc2ccc(NC(=O)c3ccncc3)cc2C1=O | / | / | / | / | / | -16
COc1cc(S(=O)(=O)Nc2cccc3cn[nH]c23)c(OC)cc1Cl | -1 | 95* | -11 | 4 | -4 | 3
O=[N+]([O-])c1ccccc1N/N=C1\CC2CC=CC12 (centres undefined) | -3 | -3 | -1 | -5 | 13 | 30*
O=C(NCCS(=O)(=O)NCc1ccc(F)cc1)c1ccc2c(c1)OCO2 | 1 | 2 | 1 | -2 | -2 | 75*
O=C(COC(=O)CN1C(=O)C2CCCCC2C1=O)Nc1cc(S(=O)(=O)N2CCOCC2)ccc1Cl (centres undefined) | 1 | -2 | 1 | 6 | 6 | 88*
Cc1ccc(S(=O)(=O)N2CCC(C(=O)OCC(=O)Nc3cc(S(C)(=O)=O)ccc3Cl)CC2)cc1C | 6 | 40* | -5 | 0 | -2 | 6
CCNC(=O)C[C@H]1CC[C@H]2[C@@H](COc3ccc(NC(=O)c4ccccc4)cc3C(=O)N2C)O1 | / | / | -15 | 0 | -2 | 1
C[C@@H]1CN([C@@H](C)CO)C(=O)c2cccc(NC(=O)NC3CCCCC3)c2O[C@@H]1CN(C)Cc1ccncc1 | / | / | 13 | -2 | 1 | 1
SMILES | CAL PDZ FP-1 | CAL PDZ FP-2 | S100A4 MyoIIA | ERAP1 HTS inh | SIRT5 inh | DENV2 CPE
O=C(O)c1c(C(=O)N2N=C3/C(=C/c4ccccc4)CCCC3C2c2ccccc2)cccc1[N+](=O)[O-] (centres undefined) | -3 | -1 | -8 | 5 | 5 | 2
O=C(N[C@H]1CC[C@@H](CCNS(=O)(=O)c2ccc(F)cc2)O[C@H]1CO)C1CCC1 | / | / | 0 | -1 | -5 | -10
C[C@@H]1CN([C@@H](C)CO)C(=O)Cc2cc(NS(=O)(=O)c3ccc(F)cc3)ccc2O[C@H]1CN(C)Cc1ccc(C(=O)O)cc1 | / | / | -1 | -2 | 6 | -7
C[C@H](CO)N1C[C@H](C)[C@H](CN(C)C)Oc2ccc(NC(=O)CCC(F)(F)F)cc2CC1=O | / | / | 12 | 0 | 0 | -2
Cc1ccc(S(=O)(=O)c2nnn3c2nc(N2CCOCC2)c2ccccc23)c(C)c1 | -3 | 2 | -3 | 2 | -2 | -3
COc1ccc(NC(=O)N(C)C[C@H]2Oc3cc(C#CCC(C)C)ccc3S(=O)(=O)N([C@@H](C)CO)C[C@@H]2C)cc1 | / | / | 1 | -2 | 33* | 3
C[C@H]1CCCCO[C@@H](CN(C)C(=O)Nc2ccc(C(F)(F)F)cc2)[C@@H](C)CN([C@@H](C)CO)C(=O)c2cc(NS(=O)(=O)c3ccc(F)cc3)ccc2O1 | / | / | 7 | -2 | 8 | 76*
COC(=O)Nc1ccc(Cn2cc(C(F)(F)F)ccc2=O)cc1 | -1 | 4 | 1 | 13 | 17* | 0
C[C@H](CO)N1C[C@H](C)[C@@H](CN(C)S(=O)(=O)c2ccc(Cl)cc2)Oc2ccc(N(C)C)cc2C1=O | / | / | -5 | 3 | / | 2
CC(=O)NC[C@@H]1[C@@H](c2ccc(-c3ccccc3F)cc2)[C@@H](CO)N1CCC(F)(F)F | / | / | 20 | 4 | 25* | 4
CO[C@H]1CN(C)C(=O)c2ccc(NS(C)(=O)=O)cc2OC[C@@H](C)N(Cc2cccnc2)C[C@H]1C | / | / | 4 | 3 | -2 | 1
S=C(NCc1ccccc1)NNc1ccccc1 | -1 | 58* | -2 | 1 | 2 | -6
